SMARCA2 act: SMARCA2 function activation, primary screen; activation, % at 9.1 µM; AID 652017; MG213 cells, MMTV-luciferase reporter, dexamethasone, overnight; hit rate 1% among 370,000; in the data active = activation above about 7.8%;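 also: 0% = vehicle wells and 100% = reference activator wells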
NR2E3 ag-1: activates human photoreceptor nuclear receptor NR2E3 | Q9Y5X4 | GST-NR2E3/biotin-RetCOR TR-FRET, 1536-well | inhibition of corepressor binding, % at 4.78 µM | hit rate 0.12% among 320,000 | AID 2300;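 active = percent inhibition above the cutoff of mean plus 3 SD of all tested compounds, set per screening campaign, cut at about 20% in these data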;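 also: 0% = DMSO wells and 100% = biotin wells as full block of FRET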
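System: GST-tagged NR2E3 plus biotinylated RetCOR corepressor; Buffer or medium: pH 7.5 Tris-based buffer; Probe or stimulus: RetCOR corepressor, biotinylated, 7 nM; Doses: compound at 4.8 µM, single dose; Schedule: 5 h incubation at 4 °C; Technique: time-resolved FRET; Evaluation: percent inhibition of TR-FRET ratio; Replication: one well per compound, singlicate testing.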
GASC-1 inh: human JMJD2C demethylase inhibition | Q9H3R0 | GST-JMJD2C(1-420) H3K9me3 demethylation, DELFIA europium | inhibition, % at 2.35 µM | hit rate 0.069% among 330,000;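 active = more than half of a compound's replicate wells show inhibition beyond 50%, single wells judged on their own value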;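 also: signal counts dimethyl H3K9 product captured on neutravidin plate; 0% = median of DMSO wells and 100% = 0.3 times that DMSO median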
DAX1 inh-1: inhibitors of DAX1 repression of SF-1 activated StAR promoter; HEK293T StAR-luciferase reporter, SF-1/DAX-1 repression relief; inhibition, % at 6.8 µM; hit rate 1.1% among 370,000; AID 652010;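 active = inhibition above the mean over all tested compounds plus 3 SD, cut at about 3.6% in these data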;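 also: 0% = DAX-1 cells with DMSO and 100% = cells lacking DAX-1 with DMSO; higher inhibition means more luminescence from relief of DAX-1 repression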
DAX1 inh-2: inhibits human nuclear receptor DAX1; HEK293 Gal4-DAX1 luciferase reporter, luminescence; P51843; inhibition, % at 6.75 µM; hit rate 0.99% among 340,000;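 active = inhibition above the mean over all tested compounds plus 3 SD, cut at about 4.2% in these data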;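 also: 0% = DAX1-transfected cells with DMSO and 100% = empty-vector control cells with DMSO; inhibition shows as a rise in luminescence from relieved DAX1 repression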
Target sequence (P51843 207-470 limits assumed): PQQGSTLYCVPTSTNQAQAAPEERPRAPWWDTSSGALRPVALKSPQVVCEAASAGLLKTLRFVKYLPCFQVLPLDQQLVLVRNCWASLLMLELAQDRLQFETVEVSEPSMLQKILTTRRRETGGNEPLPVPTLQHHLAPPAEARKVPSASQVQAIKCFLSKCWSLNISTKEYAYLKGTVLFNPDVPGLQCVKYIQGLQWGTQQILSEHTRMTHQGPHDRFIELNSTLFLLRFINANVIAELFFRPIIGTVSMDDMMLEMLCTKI
NR2E3 ag-2: human photoreceptor-specific nuclear receptor agonism; Q9Y5X4; CHO-S Gal4-NCOR/VP16-NR2E3 two-hybrid, luciferase; inhibition of corepressor binding, % at 3.98 µM; hit rate 0.35% among 360,000; AID 602229;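 active = inhibition above the mean of all tested compounds plus 3 SD, cut at about 70% in these data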;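 also: 0% = DMSO with NR2E3 transfected cells and 100% = cells lacking NR2E3 construct; higher means lower luciferase signal from less NR2E3 corepressor binding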
NR2E3 ag confirm-1: confirmation of human NR2E3 nuclear receptor agonists. shares compounds with NR2E3 ag-1. cell-free NR2E3 corepressor release, TR-FRET, 5 h. activation (reported as inhibition), % at 3.98 µM. hit rate 39% among 360; in the data active = activation above about 20%
PPARg-NCOR2 ctr: PPARg-NCOR2 interaction agonism, NR2E3 counter-screen | shares compounds with NR2E3 ag-1 | TR-FRET PPARg-NCOR2 coregulator interaction, biochemical | inhibition, % at 3.98 µM | hit rate 45% among 360 | AID 504787; in the data active = inhibition above about 20%;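 also: 0% = DMSO vehicle and 100% = wells without protein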
NR2E3 ag confirm-2: confirmation of human NR2E3 agonists | shares compounds with NR2E3 ag-2 | CHO-S mammalian two-hybrid NR2E3-NCOR, luciferase luminescence | hit rate 51% among 2,300 | inhibition, % at 3.98 µM;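 active = average inhibition above a cutoff equal to the mean inhibition of all tested compounds plus one SD, cut at about 70% in these data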;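 also: 0% = DMSO in NR2E3 cells and 100% = DMSO in cells lacking NR2E3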
GAL4-VP16 luc: counter-screen for NR2E3 agonists: GAL4-VP16 reporter inhibitors | shares compounds with NR2E3 ag-2 | inhibition, % at 3.98 µM | hit rate 29% among 2,300 | CHO-S GAL4-VP16 luciferase reporter, luminescence | AID 624379;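 active = mean inhibition above a cutoff equal to the average over all tested compounds plus one standard deviation, cut at about 70% in these data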;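 also: luciferase from a UAS reporter driven by GAL4-VP16 transactivation; 0% = DMSO with VP16-transfected cells and 100% = DMSO with cells lacking VP16; higher means less reporter light so more repression of VP16 activity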
Numbers without * were called inactive. The list is not random: actives were taken first. Their share in the collection is about 3.2%.

`CCN1C(=O)C(=C2C=C(C)N(Cc3ccco3)C(C)=C2)C(=O)N(CC)C1=S` gave SMARCA2 act -4, NR2E3 ag-1 25*, GASC-1 inh 3, DAX1 inh-1 0, DAX1 inh-2 -1, NR2E3 ag-2 -2, NR2E3 ag confirm-1 14 and PPARg-NCOR2 ctr 17.
CC1=CC2OC3CC4OC(=O)C=CC=CC(=O)OCCC(C)C(O)C(=O)OCC2(CC1O)C4(C)C31CO1 (stereo unspecified) was read as DAX1 inh-2 -7, NR2E3 ag-2 99*, NR2E3 ag confirm-2 100* and GAL4-VP16 luc 99*.
NC(Cc1cc(O)c(O)cc1O)C(=O)O (stereo unspecified) was read as NR2E3 ag-1 25*, NR2E3 ag confirm-1 38* and PPARg-NCOR2 ctr 2.
`Cc1cc(C)cc(OCCOc2cccc(C=C3C(=O)NC(=O)NC3=O)c2)c1` gave SMARCA2 act 0, NR2E3 ag-1 1, GASC-1 inh 68*, DAX1 inh-1 1, DAX1 inh-2 1 and NR2E3 ag-2 -55.
`CCOC(=O)[C@]12Cc3cc(OC)ccc3[C@H]1N(Cc1ccccc1)C(=O)c1ccccc12` gave SMARCA2 act -2, DAX1 inh-1 0, DAX1 inh-2 1 and NR2E3 ag-2 -13.
For CN1C(=O)CCS(=O)(=O)C1c1ccc(Cl)cc1 (stereo unspecified) the results were SMARCA2 act -4 and DAX1 inh-1 0.
`Cc1ccc(-c2nc(N3CCOCC3)s[n+]2-c2ccccc2)cc1` gave SMARCA2 act 5, NR2E3 ag-1 1, GASC-1 inh 2, DAX1 inh-1 4.0*, DAX1 inh-2 1 and NR2E3 ag-2 -117.
`CC=C(CC)C1(CC)C(=O)NC(=S)NC1=O` gave SMARCA2 act 2, DAX1 inh-1 0, DAX1 inh-2 1 and NR2E3 ag-2 -34.
Screening CC1=CC2OC3CC4OC(=O)C=CC=CC(C(C)O)OCC(O)C(C)CC(=O)OCC2(CC1O)C4(C)C31CO1 (stereo unspecified) returned SMARCA2 act -10, DAX1 inh-1 -7, DAX1 inh-2 -7, NR2E3 ag-2 101*, NR2E3 ag confirm-2 100* and GAL4-VP16 luc 99*.
C[C@]12CCC3C(CC[C@H]4C[C@@H](O)CC[C@]34C)C1=CC[C@@H]2O (stereo partly specified) was read as SMARCA2 act -2, DAX1 inh-1 1, DAX1 inh-2 -1 and NR2E3 ag-2 1.
`CCOC(=O)[C@]12Cc3cc(C)ccc3[C@H]1N(CCC(=O)OC)C(=O)c1cc(OC)ccc12` gave SMARCA2 act -5, DAX1 inh-1 3 and NR2E3 ag-2 -41.
Screening O=C(O)c1cc2ccccc2n1C1CCN(Cc2ccccc2)CC1 returned SMARCA2 act -1 and DAX1 inh-1 -1.
`CCC(=NCCc1c[nH]c2ccccc12)c1c(O)n(C)c(=O)n(C)c1=O` gave SMARCA2 act -5, NR2E3 ag-1 6, GASC-1 inh -8, DAX1 inh-1 -3, DAX1 inh-2 -3, NR2E3 ag-2 73*, NR2E3 ag confirm-2 87* and GAL4-VP16 luc 77*.
For O=c1[nH]c(O)c(/C=C2\C=Nc3ccc(OCc4ccccc4)cc32)c(=O)[nH]1 the results were SMARCA2 act -2, NR2E3 ag-1 3, GASC-1 inh 4, DAX1 inh-1 -1, DAX1 inh-2 1 and NR2E3 ag-2 -14.
